In ChEMBL document CHEMBL4334484, “Polyketides and a Dihydroquinolone Alkaloid from a Marine-Derived Strain of the Fungus Metarhizium marquandii” (2019):
Active and inactive are the calls of the source. The calls are words filed in the database; no cut-off is given here.

Assays:
[1] = tested on: L5178Y; assay: Cytotoxicity against mouse L5178Y cells assessed as cell growth inhibition at 10 ug/ml measured after 72 hrs by MTT assay; assay type: functional, cell-based
Outline: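 L5178Y mouse lymphoma cells, MTT read-out relative to untreated controls, compounds at 10 μg/mL. Negative control: medium with 0.1% ethylene glycol monomethyl ether/DMSO; kahalalide F positive control. Three independent experiments, each in triplicate.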

[2] = tested on: Mycobacterium tuberculosis; assay: Antibacterial activity against Mycobacterium tuberculosis by CLSI protocol based broth microdilution method; assay type: functional
Outline: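 Broth microdilution per CLSI guidelines. Serial 2-fold dilutions up to a highest tested concentration of 64 μg/mL, with DMSO diluted along with the compounds. Rifampicin served as positive control.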

[3] = tested on: Staphylococcus aureus; assay: Antibacterial activity against Staphylococcus aureus ATCC 29213 by CLSI protocol based broth microdilution method; assay type: functional
Outline: (§1)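 Serial 2-fold dilutions, DMSO diluted along with compounds; highest concentration tested 64 μg/mL. Moxifloxacin positive control for S. aureus, rifampicin for A. baumanii and P. aeruginosa.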

[4] = tested on: Staphylococcus aureus; assay: Antibacterial activity against Staphylococcus aureus ATCC 700699 by CLSI protocol based broth microdilution method; assay type: functional; outline: as §1
[5] = tested on: Acinetobacter baumannii; assay: Antibacterial activity against Acinetobacter baumannii BAA 1605 by CLSI protocol based broth microdilution method; assay type: functional; outline: as §1
[6] = tested on: Pseudomonas aeruginosa; assay: Antibacterial activity against Pseudomonas aeruginosa 27853 by CLSI protocol based broth microdilution method; assay type: functional; outline: as §1

Row | SMILES | Activity [1] | MIC [2] [µM] | MIC [3] [µM] | MIC [4] [µM] | MIC [5] [µM] | MIC [6] [µM]
1 | O=C1Nc2ccccc2[C@](O)(c2cccc(O)c2)[C@H]1O | inactive | > 100 | > 100 | > 100 | > 100 | > 100
2 | CC(=O)c1cc(C)c(O)c(CC2=C(O)C(CC(=O)O)OC2=O)c1O (racemic) | inactive | > 100 | > 100 | > 100 | > 100 | > 100
